The source of these data is ChEMBL document CHEMBL1148742, “Structure-activity relationship of 2-oxoamide inhibition of group IVA cytosolic phospholipase A2 and group V secreted phospholipase A2” (2007).

Assay [1] deals with Rattus norvegicus. The assay is described as follows: Antiinflammatory activity against carrageenan-induced paw edema in rat. The format is functional. The method in brief: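 Compound given ip at the same time as intradermal carrageenan into the rat paw; rats were euthanized after 3.5 h. Edema was taken as injected minus uninjected paw weight and expressed as percent inhibition versus controls. Four doses were used, each on two groups of five animals, averaged over two experiments. ED50 was derived from the four doses; Student's t-test was used.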

The species entered for assay [2] is Homo sapiens. The assay can be described thus: Inhibition of human GIVA cPLA2. The method in brief:
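Pure native human GIVA cPLA2 (10 ng) in 100 mM HEPES pH 7.5, 80 µM CaCl2, 0.1 mg/mL fatty acid-free BSA, 2 mM DTT. Substrate was mixed micelles of 97 µM 1-palmitoyl-2-[14C]arachidonoyl PC, 3 µM PIP2 and 400 µM Triton X-100, in 1% DMSO. Incubated 10-60 min at 40 °C; [14C]-AA release measured by modified Dole assay and compared with DMSO-only control. XI(50) expressed as mole fraction of inhibitor over inhibitor plus substrate plus detergent.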

Assay [3] has as its system Rattus norvegicus. The assay is described as follows: Analgesic activity in rat assessed as decrease in writhes at 0.0001 mmol/kg, ip. The format is functional. Details: scale not given: the % may be the effect or the level left. The procedure, abridged: (§1)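 Rat writhing test: compound given ip 30 min before ip acetic acid. Each animal's total writhes were compared with a vehicle-treated control group, and analgesic activity was expressed as percent decrease in writhes.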

Assay [4] is filed under the species Homo sapiens. The assay is described as follows: Inhibition of GV sPLA2 at 0.091 mole fraction. The procedure, abridged: (§2)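 Recombinant human GV sPLA2, expressed in E. coli as inclusion bodies, sulfonated, refolded and purified (>90%). Enzyme (40 ng) in 50 mM Tris-HCl pH 8.0, 5 mM CaCl2, with mixed micelles of 100 µM 1-palmitoyl-2-[14C]palmitoyl PC and 400 µM Triton X-100, in 1% DMSO. Incubated 10-60 min at 40 °C; released [14C]-palmitic acid measured by modified Dole extraction. Inhibitor dose expressed as mole fraction.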

Assay [5] deals with Rattus norvegicus. The assay can be described thus: Analgesic activity in rat assessed as decrease in writhes at 0.008 mmol/kg, ip. Type of assay: functional. Also noted: scale not given: the % may be the effect or the level left. The procedure, abridged:
as §1

Assay [6] relates to Rattus norvegicus. The assay can be described thus: Analgesic activity in rat assessed as decrease in writhes at 0.01 mmol/kg, ip. Details: scale not given: the % may be the effect or the level left. The format is functional. The procedure, abridged: as §1
For assay [7], the species on record is Homo sapiens. The assay can be described thus: Inhibition of GV sPLA2 at 0.040 mole fraction. The procedure, abridged: as §2
The species named for assay [8] is Homo sapiens. The assay can be described thus: Inhibition of GV sPLA2 at 0.048 mole fraction. The method in brief:
as §2

The subject of assay [9] is Rattus norvegicus. The assay is described as follows: Analgesic activity in rat assessed as decrease in writhes at 0.00005 mmol/kg, ip. The format is functional. Details: scale not given: the % may be the effect or the level left. The method in brief: as §1
The species entered for assay [10] is Homo sapiens. The assay can be described thus: Inhibition of GV sPLA2 at 0.02 mole fraction. The method in brief: as §2
Assay [11] is filed under the species Homo sapiens. The assay is described as follows: Inhibition of GV sPLA2 at 0.01 mole fraction. The procedure, abridged: as §2
Assay [12] deals with Rattus norvegicus. The assay can be described thus: Analgesic activity in rat assessed as decrease in writhes at 0.0165 mmol/kg, ip. Type of assay: functional. Details: scale not given: the % may be the effect or the level left. The procedure, abridged: as §1

As a reminder, the ED50 is the dose that gives a 50% effect, or the effect in half of the subjects. In turn, `CCCCCCCC/C=C\CCCCCCCC(=O)C(=O)NCCCC(=O)O` gave an ED50 in the assay on Rattus norvegicus [1] of 0.1 µmol/kg. For the same compound, the XI50 in the assay filed under Homo sapiens [2] was 0.011. Moreover, the Activity in the assay on Rattus norvegicus [3] is reported as 53%.
The inhibition is the share of the control response that was lost under treatment. In the assay filed under Homo sapiens [4], `CCCCCCCCCCC(=O)C(=O)N[C@@H](CCCC)C(=O)O` displayed an inhibition of 60%.
With `CCCCCCCCCCC(=O)C(=O)N[C@@H](CCCC)CCC(=O)O`, the XI50 in the assay listed under Homo sapiens [2] came out at 0.009.
Compound `CCCCCCCCCCCCCCC(=O)C(=O)N[C@@H](CCCC)CCC(=O)O` gave a median effective dose (ED50) in the assay with Rattus norvegicus [1] of 8 µmol/kg. Moreover, the XI50 in the assay listed under Homo sapiens [2] was determined as 0.008. Also, the Activity in the assay with Rattus norvegicus [5] turned out to be 65%.
As for `CCCCCCCCCCC(=O)C(=O)N[C@@H](CCCC)CCCCC(=O)O`, the 50% effective dose (ED50) with Rattus norvegicus [1] was found to be 10 µmol/kg. In addition, in the assay on Rattus norvegicus [6], the Activity was 33%. In the assay listed under Homo sapiens [2], this compound had an XI50 of 0.025. Moreover, in the assay listed under Homo sapiens [4], the inhibition amounted to 22%.
In turn, `O=C(O)CCCNC(=O)C(=O)CCCc1ccccc1` showed an inhibition in the assay listed under Homo sapiens [4] of 34%.
In turn, `CCCCCCCC/C=C\CCCCCCCC(=O)C(=O)NCCCC(=O)OC` displayed an XI50 in the assay listed under Homo sapiens [2] of 0.012. This compound came in with an inhibition in the assay listed under Homo sapiens [7] of 24%.
With `CCCCCCCCCCCCCCC(=O)C(=O)NCCCC(=O)OC`, the inhibition in the assay filed under Homo sapiens [4] turned out to be 22%.
In turn, `CCCCCCC(=O)C(=O)NCCCC(=O)O` showed an inhibition in the assay listed under Homo sapiens [8] of 27%.
In the assay listed under Homo sapiens [4], `COC(=O)CCCNC(=O)C(=O)CCCCc1ccccc1` yielded an inhibition of 31%.
As for `CCCCCCCCCCCCCCC(=O)C(=O)NCCCC(=O)O`, the XI50 in the assay listed under Homo sapiens [2] is 0.017.
The compound `CCCCCCCCCCCCCC(=O)C(=O)N[C@@H](CCCC)CC(=O)O` displayed an XI50 in the assay filed under Homo sapiens [2] of 0.027.
Compound `CCCCCCCCCCCCCC(=O)C(=O)N[C@@H](CCCC)CCCC(=O)O` gave an XI50 in the assay filed under Homo sapiens [2] of 0.005. Further, in the assay listed under Homo sapiens [4], the inhibition was 26%.
Turning to `CCCCCCCCCCC(=O)C(=O)N[C@@H](CCC(=O)O)C(=O)O`, in the assay listed under Homo sapiens [4], the inhibition came to 15%.
The same measure, in the same setting: with `CCCCCCCCCCCCCCC(=O)C(=O)N[C@@H](CCCC)COC(=O)NCCCCCCCC` the figure was 20%.
Turning to `CCCCCCCCCCCCCC(=O)C(=O)N[C@@H](CCCC)CCC(=O)O`, the XI50 in the assay filed under Homo sapiens [2] is 0.01. For the same compound, in the assay filed under Homo sapiens [4], the inhibition was 30%.
The compound `CCCCCCCCCCCCCCC(=O)C(=O)N[C@@H](CCCC)CCCC(=O)O` gave an ED50 in the assay with Rattus norvegicus [1] of 0.05 µmol/kg. In addition, in the assay filed under Homo sapiens [2], the XI50 came to 0.005. In addition, the Activity with Rattus norvegicus [9] worked out at 71%.
The compound `CCCCCCCCCCCCCC(=O)C(=O)N[C@@H](CCCC)CCCCC(=O)O` registered an XI50 in the assay listed under Homo sapiens [2] of 0.013. In addition, the inhibition in the assay filed under Homo sapiens [4] is 22%.
`CCCCCCCC/C=C\CCCCCCCCNC(=O)C(=O)CCCCCCCCCCCCCC` showed an inhibition in the assay filed under Homo sapiens [10] of 37%.
Take `CCCCCCC(=O)C(=O)N[C@H](CCC(=O)O)Cc1ccccc1`: the inhibition in the assay listed under Homo sapiens [4] was 14%.
Compound `CCCCCCCC/C=C\CCCCCCCCNC(=O)C(=O)CCCCCC` registered an inhibition in the assay listed under Homo sapiens [11] of 22%.
For the compound `CCCCCCCCCCC(=O)C(=O)N[C@@H](CCC(=O)O)C(=O)NCC`, the inhibition in the assay filed under Homo sapiens [4] was determined as 30%.
As for `CCCCCCCCCCCCCCC(=O)C(=O)N[C@@H](CCC(=O)O)C(=O)NCCCCCCCCCC`, in the assay on Rattus norvegicus [1], the 50% effect level (ED50) was put at a dose of 16.5 µmol/kg. The same compound displayed an XI50 in the assay listed under Homo sapiens [2] of 0.025. This compound also gave an inhibition in the assay listed under Homo sapiens [4] of 33%. The Activity with Rattus norvegicus [12] stood at 11%.
In the assay listed under Homo sapiens [4], `COC(=O)CCCNC(=O)C(=O)CCCc1ccccc1` had an inhibition of 48%.
`CCCCCCCCCCC(=O)C(=O)N[C@@H](CCC(=O)O)COC(=O)NCCCCCCCC` registered an inhibition in the assay filed under Homo sapiens [4] of 60%.
On the same count and under the same terms, the figure for `CCCCCCCCCCCCCCCCNC(=O)C(=O)CC` is 30%.
As for `CCCCCCCCCCC(=O)C(=O)N[C@H](CCC(=O)O)C(=O)NCC`, the inhibition in the assay filed under Homo sapiens [4] came to 12%.
Turning to `NC(=O)C(=O)CCCCc1ccccc1`, the inhibition in the assay filed under Homo sapiens [4] was determined as 45%.
`CCCCCCCCCCC(=O)C(=O)N[C@@H](CCC(=O)OC)COC(=O)NCCCCCCCC` displayed an XI50 in the assay filed under Homo sapiens [2] of 0.02.
`O=C(O)CCCNC(=O)C(=O)CCCCc1ccccc1` yielded an inhibition in the assay filed under Homo sapiens [4] of 27%.
